From ChEMBL document CHEMBL3044971, “Dialkoxybenzene and dialkoxyallylbenzene feeding and oviposition deterrents against the cabbage looper, Trichoplusia ni: potential insect behavior control agents” (J Agric Food Chem, 2010)

How the values were obtained:
[1] = tested on: Trichoplusia ni; assay: Oviposition deterrent activity against adult female Trichoplusia ni (cabbage looper) moths introduced along with male moths into oviposition cage containing compound pretreated cabbage leaves assessed as eggs laying on the leaf disks at 0.25% after 48 hr; type: functional
Outline: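 Choice test: one male and one female moth were caged with a control and a treated cabbage leaf (~100-110 cm²). Each side was sprayed with 0.5 mL MeOH or methanolic test solution at 0.25%. Values are mean ± SE, N = 35-40.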

[2] = tested on: Trichoplusia ni; assay: Feeding deterrent activity against freshly molted third-instar larval stage of Trichoplusia ni (cabbage looper) in compound pretreated cabbage leaves after 3 to 5 hr by leaf disk choice bioassay; type: functional, organism-based
Outline: (§1)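 Leaf-disk choice test on greenhouse cabbage (Stonehead) leaves from 5-6-week plants. Freshly molted third-instar T. ni from a diet-reared colony (>50 generations) were starved 4-5 h. One disk had 10 μL test solution painted on each side, the other carrier solvent only. There were 25 larvae per treatment. Run ended at ~50% control disk eaten (3-5 h). Deterrence = (C−T)/(C+T)×100 from consumed areas.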

[3] = tested on: Trichoplusia ni; assay: Feeding deterrent activity against freshly molted third-instar larval stage of Trichoplusia ni (cabbage looper) in compound pretreated cabbage leaves at 50 ug/cm2 after 3 to 5 hr by leaf disk choice bioassay; type: functional; outline: as §1
[4] = tested on: Trichoplusia ni; conditions: in vivo, 24 h

SMILES	Activity [1]	DC50 [2]	Activity [3]	mortality [4]
C=CCc1cc(OCCC(C)C)ccc1OCCC(C)C	20%	15 microg/cm2	83%	27%
C=CCc1cc(OCCC)ccc1OCCC(C)C	20%	15 microg/cm2	83%	27%
C=CCc1cc(OCCCC)ccc1OCCC(C)C	20%	15 microg/cm2	83%	27%
C=CCc1cc(OCC)ccc1OCCC(C)C	20%	15 microg/cm2	83%	27%
C=CCc1cc(OC)ccc1OCCC(C)C	20%	15 microg/cm2	83%	27%
C=CCc1cc(OCCCC)ccc1OCCC	21%	33 microg/cm2	65%	17%
C=CCc1cc(OCCC(C)C)ccc1OCCC	21%	33 microg/cm2	65%	17%
C=CCc1cc(OCCC)ccc1OCCC	21%	33 microg/cm2	65%	17%
C=CCc1cc(OCC)ccc1OCCC	21%	33 microg/cm2	65%	17%
C=CCc1cc(OCCC(C)C)ccc1OC	37%	19 microg/cm2	68%	17%
C=CCc1cc(OCCC)ccc1OC	37%	19 microg/cm2	68%	17%
C=CCc1cc(OCCCC)ccc1OC	37%	19 microg/cm2	68%	17%
C=CCc1cc(OC)ccc1OC	14%	20 microg/cm2	80%	17%
C=CCc1cc(OCC)ccc1OC	37%	19 microg/cm2	68%	17%
C=CCc1cccc(OCCCC)c1OCC	31%	20 microg/cm2	100%	27%
C=CCc1cccc(OCCC(C)C)c1OCC	31%	20 microg/cm2	100%	27%
C=CCc1cccc(OCCC)c1OCC	31%	20 microg/cm2	100%	27%
C=CCc1cccc(OC)c1OCC	31%	20 microg/cm2	100%	27%
C=CCc1cccc(OCC)c1OCC	31%	20 microg/cm2	100%	27%

SMILES	Activity [1]	DC50 [2]	Activity [3]	mortality [4]
C=CCc1cccc(OCCC)c1OC	32%	15.5 microg/cm2	100%	17%
C=CCc1cccc(OCC)c1OC	32%	15.5 microg/cm2	100%	17%
C=CCc1cccc(OC)c1OC	32%	15.5 microg/cm2	100%	17%
C=CCc1cccc(OCCC(C)C)c1OC	32%	15.5 microg/cm2	100%	17%
C=CCc1cccc(OCCCC)c1OC	32%	15.5 microg/cm2	100%	17%
C=CCOc1ccccc1OCCCC [1-allyloxy-2-butoxybenzene]	35%	17 microg/cm2	92%	19%
C=CCOc1ccccc1OCCC [1-allyloxy-2-propoxybenzene]	12%	12 microg/cm2	96%	10%
C=CCOc1ccc(OC)cc1 [1-allyloxy-4-methoxybenzene]	13%	30 microg/cm2	62%	6%
COc1cccc(OCCC(C)C)c1 [1-isopentyloxy-3-methoxybenzene]	30%	29 microg/cm2	89%	30%
CCCCOc1ccccc1OCCC [1-propoxy-2-butoxybenzene]	37%	21 microg/cm2	98%	19%
CCCOc1cccc(OCCC(C)C)c1 [3-PROPOXY-1-ISOPENTOXYBENZENE]	9%	17 microg/cm2	97%	10%
CCCOc1ccc(OCC)cc1 [4-ETHOXY-1-PROPOXYBENZENE]	10%	33.3 microg/cm2	100%	17%
C=CCOc1ccc(CC=C)cc1OC [ALLYLEUGENOL]	16%	15 microg/cm2	86%	18%
CCN(CC)C(=O)c1cccc(C)c1 [DIETHYLTOLUAMIDE]	23%	47 microg/cm2	60%	7%
C=CCc1ccc(OCC)c(OC)c1 [ETHYLEUGENOL]	18%	50 microg/cm2	51%	35%
C=CCc1ccc(OCCC(C)C)c(OC)c1 [ISOPENTYLEUGENOL]	9%	25 microg/cm2	86%	28%
C=CCc1ccc(OCCCC)c(OC)c1 [N-BUTYLEUGENOL]	34%	12 microg/cm2	92%	15%
C=CCc1ccc(OCCC)c(OC)c1 [PROPYLEUGENOL]	29%	19 microg/cm2	84%	37%
